Where “and” joins values, the source holds several entries; their conditions need not be identical. Identical values can stand only once.
experiment: Hydrolysis rate constant at pH 10; format: ADME; settings: buffer

Which k does the source give for `CC1=C(C(=O)O)N2C(=O)C(NC(=O)Cc3cccs3)C2SC1` (configuration not stated) here?
Its k is 0.038 h⁻¹.

For `CC1=C(C(=O)O)N2C(=O)C(NC(=O)C(N)C3=CCC=CC3)C2SC1` (configuration not stated), which k is on record?
Its k is 0.067 h⁻¹.

For `CC(=O)OCC1=C(C(=O)O)N2C(=O)C(NC(=O)COc3ccccc3)C2SC1` (configuration not stated), which k is on record?
Its k is 0.378 h⁻¹.

Which k does the source give for `CC1=C(C(=O)O)N2C(=O)C(N)C2SC1` (configuration not stated) here?
Its k is 0.0097 h⁻¹.

With `CC(=O)OCC1=C(C(=O)O)N2C(=O)C(NC(=O)Cc3ccccc3)C2SC1` (configuration not stated) as the compound, how does the k read?
The k was 0.36 h⁻¹.

Which k does the source give for `O=C(COc1ccccc1)NC1C(=O)N2C(C(=O)O)=C(CO)CSC12` (configuration not stated) here?
Its k is 0.084 h⁻¹.

For `Cc1nnc(SCC2=C(C(=O)O)N3C(=O)[C@@H](NC(=O)Cn4cnnn4)[C@H]3SC2)s1` [CEFAZOLIN], which k is on record?
Its k is 0.217 h⁻¹.

Which k does the source give for `O=C(COc1ccccc1)NC1C(=O)N2C(C(=O)[O-])=C(C[n+]3ccccc3)CSC12` (configuration not stated) here?
Its k is 0.857 h⁻¹.

With `CSCC1=C(C(=O)O)N2C(=O)C(NC(=O)Cc3cccs3)C2SC1` (configuration not stated) as the compound, how does the k read?
The k was 0.079 h⁻¹.

With `CC1=C(C(=O)O)N2C(=O)[C@@H](NC(=O)[C@H](N)c3ccccc3)[C@H]2SC1` [CEPHALEXIN ANHYDROUS] as the compound, how does the k read?
Its k is 0.145 h⁻¹.

Which k does the source give for `CC1=C(C(=O)O)N2C(=O)C(NC(=O)COc3ccccc3)C2SC1` (configuration not stated) here?
Its k is 0.049 h⁻¹.

For `O=C(Cc1cccs1)NC1C(=O)N2C(C(=O)[O-])=C(C[n+]3ccccc3)CSC12` (configuration not stated), which k is on record?
Its k is 0.675 h⁻¹ and 1.08 h⁻¹.

With `CC(=O)OCC1=C(C(=O)O)N2C(=O)C(NC(=O)Cc3cccs3)C2SC1` (configuration not stated) as the compound, how does the k read?
The k was 0.349 h⁻¹ and 0.3 h⁻¹.

Which k does the source give for `CC1=C(C(=O)O)N2C(=O)C(NC(=O)Cc3ccccc3)C2SC1` (configuration not stated) here?
The k was 0.033 h⁻¹.

experiment: Hydrolysis rate constant at pH 9.6; format: ADME; settings: buffer
Procedure, shortened: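 Alkaline hydrolysis was followed by UV spectrophotometry on aqueous cephalosporin solutions at 6 × 10^-4 M and 35.0 ± 0.1 °C, with pH held at 9.60 ± 0.02 by borate buffer.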

Which k does the source give for `O=C(Cc1cccs1)NC1C(=O)N2C(C(=O)O)=C(CSC3=CCC=CC3)CSC12` (configuration not stated) here?
Its k is 0.019 h⁻¹.

With `O=C(Cc1cccs1)NC1C(=O)N2C(C(=O)O)=C(CSc3c[nH]nn3)CSC12` (configuration not stated) as the compound, how does the k read?
Its k is 0.028 h⁻¹.

With `CC1=C(C(=O)O)N2C(=O)C(NC(=O)C(N)C3=CCC=CC3)C2SC1` (configuration not stated) as the compound, how does the k read?
The k was 0.056 h⁻¹.

Which k does the source give for `Cn1nnnc1SCC1=C(C(=O)O)N2C(=O)C(NC(=O)C(Br)c3cccs3)C2SC1` (configuration not stated) here?
Its k is 0.21 h⁻¹.

Which k does the source give for `CC1=C(C(=O)O)N2C(=O)C(NC(=O)Cc3noc(C)n3)C2SC1` (configuration not stated) here?
Its k is 0.021 h⁻¹.

For `O=C(Cc1cccs1)NC1C(=O)N2C(C(=O)O)=C(CSc3nc4ccccc4s3)CSC12` (configuration not stated), which k is on record?
Its k is 0.095 h⁻¹.

For `Cc1nc(CC(=O)NC2C(=O)N3C(C(=O)O)=C(CSc4nnc(C)s4)CSC23)no1` (configuration not stated), which k is on record?
The k was 0.104 h⁻¹.

Which k does the source give for `Cc1nnc(SCC2=C(C(=O)O)N3C(=O)C(NC(=O)Cc4cccs4)C3SC2)s1` (configuration not stated) here?
The k was 0.12 h⁻¹.

With `Cc1nnc(SCC2=C(C(=O)O)N3C(=O)[C@@H](NC(=O)Cn4cnnn4)[C@H]3SC2)s1` [CEFAZOLIN] as the compound, how does the k read?
The k was 0.107 h⁻¹.

Which k does the source give for `CC(C(=O)NC1C(=O)N2C(C(=O)O)=C(CSc3nnnn3C)CSC12)c1cccs1` (configuration not stated) here?
The k was 0.112 h⁻¹.

Which k does the source give for `Cn1nnnc1SCC1=C(C(=O)O)N2C(=O)C(NC(=O)C(C(=O)[O-])c3cccs3)C2SC1.[Na+]` (configuration not stated) here?
Its k is 0.122 h⁻¹.

For `NC(=O)c1ccc[n+](CC2=C(C(=O)[O-])N3C(=O)C(NC(=O)Cc4cccs4)C3SC2)c1` (configuration not stated), which k is on record?
The k was 0.57 h⁻¹.

For `Cc1nc(CC(=O)NC2C(=O)N3C(C(=O)O)=C(CSc4c[nH]nn4)CSC23)no1` (configuration not stated), which k is on record?
Its k is 0.026 h⁻¹.

For `CC(=O)OCC1=C(C(=O)O)N2C(=O)[C@@H](N)[C@H]2SC1`, which k is on record?
The k was 0.037 h⁻¹.

With `CC1=C(C(=O)O)N2C(=O)[C@@H](NC(=O)[C@H](N)c3ccccc3)[C@H]2SC1` [CEPHALEXIN ANHYDROUS] as the compound, how does the k read?
The k was 0.058 h⁻¹.

Which k does the source give for `Cn1nnnc1SCC1=C(C(=O)O)N2C(=O)C(NC(=O)Cc3cccs3)C2SC1` (configuration not stated) here?
The k was 0.126 h⁻¹.

For `CC(=O)OCC1=C(C(=O)O)N2C(=O)C(NC(=O)NCc3cccs3)C2SC1` (configuration not stated), which k is on record?
Its k is greater than 3 h⁻¹.

With `CC(=O)OCC1=C(C(=O)O)N2C(=O)C(NC(=O)CSc3ccncc3)C2SC1` (configuration not stated) as the compound, how does the k read?
The k was 0.157 h⁻¹.

Which k does the source give for `O=C(Cc1cccs1)NC1C(=O)N2C(C(=O)[O-])=C(C[n+]3ccccc3)CSC12` (configuration not stated) here?
Its k is 0.53 h⁻¹.

With `CC(=O)OCC1=C(C(=O)O)N2C(=O)C(NC(=O)Cc3cccs3)C2SC1` (configuration not stated) as the compound, how does the k read?
The k was 0.147 h⁻¹.

For `Cc1nc(CC(=O)NC2C(=O)N3C(C(=O)O)=C(CSc4nnc(C)o4)CSC23)no1` (configuration not stated), which k is on record?
The k was 0.105 h⁻¹.

With `CC1=C(C(=O)O)N2C(=O)C(NC(=O)Cc3ccccc3)C2SC1` (configuration not stated) as the compound, how does the k read?
Its k is 0.017 h⁻¹.

With `CCN(CC)C(=S)SCC1=C(C(=O)O)N2C(=O)C(NC(=O)Cc3cccs3)C2SC1` (configuration not stated) as the compound, how does the k read?
Its k is 0.067 h⁻¹.
